Measured values: ChEMBL document CHEMBL2407075, “Sulphonamido-quinoxalines: search for anticancer agent” (Eur J Med Chem, 2013)

Legend:
Type in all cases: functional
[1] = test system: RPMI-8226; assay: Growth inhibition of human RPMI8226 cells assessed as cell growth at 10^-4 M after 48 hrs by sulforhodamine B assay; settings: RPMI-8226, 48 h, read-out: Activity
[2] = test system: RXF 393; assay: Growth inhibition of human RXF393 cells assessed as cell growth at 10^-7 M after 48 hrs by sulforhodamine B assay; settings: RXF 393, 48 h, read-out: Activity
[3] = test system: HCT-15; assay: Growth inhibition of human HCT15 cells assessed as cell growth at 10^-8 M after 48 hrs by sulforhodamine B assay; settings: HCT-15, 48 h, read-out: Activity
How it was run: (§1)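 Five-dose screen at NCI. Cells in RPMI 1640 with 5% FBS and 2 mM L-glutamine, seeded at 5000–40,000 cells/well and grown 24 h at 37 °C, 5% CO2 before dosing, with time-zero plates TCA-fixed. Drug diluted from DMSO stock to 0.01, 0.1, 1, 10 and 100 µM final, 48 h. Cells fixed with cold TCA (10% final), stained with 0.4% SRB and read at 515 nm. Percent growth from Tz, control and test absorbances; GI50, TGI and LC50 from dose-response curves.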

[4] = test system: DU-145; assay: Growth inhibition of human DU145 cells assessed as cell growth at 10^-5 M after 48 hrs by sulforhodamine B assay; settings: DU-145, 48 h, read-out: Activity
How it was run: (§2)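 Five-dose NCI-60 run (0.01, 0.1, 1, 10 and 100 µM, as 10-fold dilutions from a DMSO stock made at 400× the top final level). Cells were grown in RPMI 1640 with 5% FBS and 2 mM glutamine and plated for 24 h. They were then exposed for 48 h at 37 °C and 5% CO2. TCA fixation was followed by SRB staining with A515 read-out. Percent growth was taken relative to time-zero and control plates.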

[5] = test system: NCI-H23; assay: Growth inhibition of human NCI-H23 cells assessed as cell growth at 10^-8 M after 48 hrs by sulforhodamine B assay; settings: NCI-H23, 48 h, read-out: Activity
[6] = test system: SK-MEL-2; assay: Growth inhibition of human SK-MEL-2 cells assessed as cell growth at 10^-6 M after 48 hrs by sulforhodamine B assay; settings: SK-MEL-2, 48 h, read-out: Activity
[7] = test system: NCI-H522; assay: Growth inhibition of human NCI-H522 cells assessed as cell growth at 10^-7 M after 48 hrs by sulforhodamine B assay; settings: NCI-H522, 48 h, read-out: Activity
[8] = Growth inhibition of human NCI-ADR-RES cells after 48 hrs by sulforhodamine B assay; settings: for CC50: read-out: LC50 (the source's name)
How it was run: (§3)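 Adherent cells in RPMI 1640 with 5% FBS and 2 mM L-glutamine were plated at 5000–40,000 cells/well and grown 24 h. Five concentrations (0.01–100 µM, DMSO stock) were added for 48 h at 37 °C. Cells were fixed with cold TCA (10% final) and stained with SRB, read at 515 nm. GI50 came from log concentration–growth curves against time-zero and control plates.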

[9] = test system: HCT-116; assay: Growth inhibition of human HCT116 cells assessed as cell growth at 10^-7 M after 48 hrs by sulforhodamine B assay; settings: HCT-116, 48 h, read-out: Activity; how it was run: as §1
[10] = test system: A549; assay: Growth inhibition of human A549/ATCC cells assessed as cell growth at 10^-6 M after 48 hrs by sulforhodamine B assay; settings: A549, 48 h, read-out: Activity; how it was run: as §2
[11] = test system: SF-539; assay: Growth inhibition of human SF539 cells assessed as cell growth at 10^-7 M after 48 hrs by sulforhodamine B assay; settings: SF-539, 48 h, read-out: Activity
[12] = test system: NCI-H522; assay: Growth inhibition of human NCI-H522 cells after 48 hrs by sulforhodamine B assay; settings: NCI-H522, 48 h; for CC50: read-out: LC50 (the source's name); how it was run: as §3
[13] = test system: SR; assay: Growth inhibition of human SR cells assessed as cell growth at 10^-8 M after 48 hrs by sulforhodamine B assay; settings: read-out: Activity
[14] = test system: OVCAR-3; assay: Growth inhibition of human OVCAR3 cells assessed as cell growth at 10^-6 M after 48 hrs by sulforhodamine B assay; settings: OVCAR-3, 48 h, read-out: Activity
[15] = test system: SK-MEL-28; assay: Growth inhibition of human SK-MEL-28 cells assessed as cell growth at 10^-6 M after 48 hrs by sulforhodamine B assay; settings: SK-MEL-28, 48 h, read-out: Activity
[16] = test system: U-251; assay: Growth inhibition of human U251 cells assessed as cell growth at 10^-4 M after 48 hrs by sulforhodamine B assay; settings: U-251, 48 h, read-out: Activity
[17] = test system: MCF7; assay: Growth inhibition of human MCF7 cells assessed as cell growth at 10^-7 M after 48 hrs by sulforhodamine B assay; settings: MCF7, 48 h, read-out: Activity
[18] = test system: OVCAR-3; assay: Growth inhibition of human OVCAR3 cells assessed as cell growth at 10^-4 M after 48 hrs by sulforhodamine B assay; settings: OVCAR-3, 48 h, read-out: Activity
[19] = test system: SW-620; assay: Growth inhibition of human SW620 cells assessed as cell growth at 10^-8 M after 48 hrs by sulforhodamine B assay; settings: SW-620, 48 h, read-out: Activity
[20] = test system: DU-145; assay: Growth inhibition of human DU145 cells assessed as cell growth at 10^-6 M after 48 hrs by sulforhodamine B assay; settings: DU-145, 48 h, read-out: Activity; how it was run: as §2
[21] = test system: A549; assay: Growth inhibition of human A549/ATCC cells assessed as cell growth at 10^-8 M after 48 hrs by sulforhodamine B assay; settings: A549, 48 h, read-out: Activity; how it was run: as §2
[22] = test system: ACHN; assay: Growth inhibition of human ACHN cells after 48 hrs by sulforhodamine B assay; settings: for CC50: read-out: LC50 (the source's name); how it was run: as §3
[23] = Growth inhibition of human Hs 578T cells assessed as cell growth at 10^-4 M after 48 hrs by sulforhodamine B assay; settings: read-out: Activity; how it was run: as §1
[24] = Growth inhibition of human EKVX cells assessed as cell growth at 10^-7 M after 48 hrs by sulforhodamine B assay; settings: read-out: Activity; how it was run: as §1
[25] = test system: OVCAR-4; assay: Growth inhibition of human OVCAR4 cells assessed as cell growth at 10^-4 M after 48 hrs by sulforhodamine B assay; settings: OVCAR-4, 48 h, read-out: Activity
[26] = test system: SK-MEL-28; assay: Growth inhibition of human SK-MEL-28 cells assessed as cell growth at 10^-8 M after 48 hrs by sulforhodamine B assay; settings: SK-MEL-28, 48 h, read-out: Activity
[27] = test system: CAKI-1; assay: Growth inhibition of human CAKI-1 cells assessed as cell growth at 10^-4 M after 48 hrs by sulforhodamine B assay; settings: CAKI-1, 48 h, read-out: Activity; how it was run: as §2
[28] = test system: DU-145; assay: Growth inhibition of human DU145 cells assessed as cell growth at 10^-8 M after 48 hrs by sulforhodamine B assay; settings: DU-145, 48 h, read-out: Activity; how it was run: as §2
[29] = test system: HOP-92; assay: Growth inhibition of human HOP92 cells assessed as cell growth at 10^-8 M after 48 hrs by sulforhodamine B assay; settings: HOP-92, 48 h, read-out: Activity; how it was run: as §1
[30] = test system: HT-29; assay: Growth inhibition of human HT-29 cells after 48 hrs by sulforhodamine B assay; settings: HT-29, 48 h; how it was run: as §3
[31] = test system: MDA-MB-231; assay: Growth inhibition of human MDA-MB-231 cells after 48 hrs by sulforhodamine B assay; settings: MDA-MB-231, 48 h

With O=S(=O)(Nc1ccc(Cl)cc1)c1ccc2nc(-c3ccccc3)c(-c3ccccc3)nc2c1 the growth at 100 µM [1] was 40%, the growth at 0.1 µM [2] was 103% and the growth at 0.01 µM [3] was 100%. For the same compound, the growth at 10 µM [4] was 26%, the growth at 0.01 µM [5] was 97% and the growth at 1 µM [6] was 99%. The growth at 0.1 µM [7] was 90%, the TGI [8] was over 100 µM and the CC50 [8] was over 100 µM. For the same compound, the growth at 0.1 µM [9] was 90%, the growth at 1 µM [10] was 87% and the growth at 0.1 µM [11] was 96%. For the same compound, the CC50 [12] was over 100 µM, the growth at 0.01 µM [13] was 92% and the growth at 1 µM [14] was 94%. The growth at 1 µM [15] was 91%, the growth at 100 µM [16] was 75% and the growth at 0.1 µM [17] was 95%. It also gave a growth at 100 µM [18] of 65%, a growth at 0.01 µM [19] of 93% and a growth at 1 µM [20] of 93%. For the same compound, the growth at 0.01 µM [21] was 94%, the TGI [22] was over 100 µM and the CC50 [22] was over 100 µM. For the same compound, the growth at 100 µM [23] was 59%, the growth at 0.1 µM [24] was 100% and the growth at 100 µM [25] was 52%. The growth at 0.01 µM [26] was 97%, the growth at 100 µM [27] was 65% and the growth at 0.01 µM [28] was 105%. It also gave a growth at 0.01 µM [29] of 96%.
With O=S(=O)(Nc1ccccn1)c1ccc2nc(-c3ccccc3)c(-c3ccccc3)nc2c1 the growth at 100 µM [1] was 27%, the growth at 0.1 µM [2] was 109% and the growth at 0.01 µM [3] was 100%. The growth at 10 µM [4] was 31%, the growth at 0.01 µM [5] was 95% and the growth at 0.1 µM [7] was 88%. For the same compound, the CC50 [8] was over 100 µM, the growth at 0.1 µM [9] was 87% and the growth at 1 µM [10] was 96%. The growth at 0.1 µM [11] was 94%, the GI50 [12] was 1.6 µM and the CC50 [12] was over 100 µM. The growth at 0.01 µM [13] was 93%, the growth at 1 µM [14] was 92% and the growth at 1 µM [15] was 96%. For the same compound, the growth at 100 µM [16] was 47%, the growth at 0.1 µM [17] was 96% and the growth at 100 µM [18] was 45%. For the same compound, the growth at 0.01 µM [19] was 101%, the growth at 1 µM [20] was 95% and the growth at 0.01 µM [21] was 95%. The TGI [22] was over 100 µM, the CC50 [22] was over 100 µM and the growth at 100 µM [23] was 46%. It also gave a GI50 [30] of 1.78 µM, a CC50 ([30]; read-out: LC50 (the source's name)) of over 100 µM and a growth at 0.1 µM [24] of 99%. It also gave a growth at 100 µM [25] of 21%, a growth at 0.01 µM [26] of 101% and a GI50 [31] of 1.82 µM. It also gave a growth at 100 µM [27] of 73%, a growth at 0.01 µM [28] of 102% and a growth at 0.01 µM [29] of 94%.
